Source: ChEMBL document CHEMBL1671716, “Antimicrobial susceptibility patterns for recent clinical isolates of anaerobic bacteria in South Korea” (2010)
Converted amounts (≈) assume the structure as drawn.

Assays:
[1] = test system: Finegoldia magna; assay: Antimicrobial activity against Finegoldia magna assessed as percent susceptible isolates after 48 hrs by agar dilution method; type: functional
Method in brief: (§1)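 CLSI agar dilution (M11-A7); inoculum 10^5 CFU applied by replicator; plates incubated anaerobically 48 h at 37°C. For piperacillin-tazobactam, tazobactam held constant at 4 μg/ml.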

[2] = test system: Porphyromonas asaccharolytica; assay: Antimicrobial activity against Porphyromonas asaccharolytica after 48 hrs by agar dilution method; type: functional; method in brief: as §1
[3] = test system: Parvimonas micra; assay: Antimicrobial activity against Peptostreptococcus micros after 48 hrs by agar dilution method; type: functional; method in brief: as §1
[4] = test system: Eubacterium sp.; assay: Antimicrobial activity against Eubacterium sp. after 48 hrs by agar dilution method; type: functional; method in brief: as §1
[5] = test system: Schaalia meyeri; assay: Antimicrobial activity against Actinomyces meyeri assessed as percent susceptible isolates after 48 hrs by agar dilution method; type: functional
[6] = test system: Actinomyces naeslundii; assay: Antimicrobial activity against Actinomyces naeslundii assessed as percent resistant isolates after 48 hrs by agar dilution method; type: functional
Method in brief: (§2)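 CLSI agar dilution on recent Korean clinical anaerobe isolates. Inoculum 10^5 CFU per spot by replicator. Plates incubated in an anaerobic chamber at 37°C for 48 h. For piperacillin plus tazobactam, tazobactam was held constant at 4 μg/ml. Resistance and susceptibility rates derived from MICs.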

[7] = test system: Eubacterium sp.; assay: Antimicrobial activity against Eubacterium sp. assessed as percent resistant isolates after 48 hrs by agar dilution method; type: functional; method in brief: as §2
[8] = test system: Prevotella intermedia; assay: Antimicrobial activity against Prevotella intermedia after 48 hrs by agar dilution method; type: functional; method in brief: as §1
[9] = test system: Bacteroides ovatus; assay: Antimicrobial activity against Bacteroides ovatus after 48 hrs by agar dilution method; type: functional
Method in brief: (§3)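 MICs on clinical anaerobe isolates by the CLSI agar dilution method. Inoculum of 10^5 CFU applied with a Steers replicator. Plates incubated 48 h at 37°C in an anaerobic chamber.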

[10] = test system: Actinomyces israelii; assay: Antimicrobial activity against Actinomyces israelii assessed as percent susceptible isolates after 48 hrs by agar dilution method; type: functional
[11] = test system: Fusobacterium varium; assay: Antimicrobial activity against Fusobacterium varium after 48 hrs by agar dilution method; type: functional; method in brief: as §1
[12] = test system: Fusobacterium necrogenes; assay: Antimicrobial activity against Fusobacterium necrogenes after 48 hrs by agar dilution method; type: functional; method in brief: as §1
[13] = test system: Bacteroides ovatus; assay: Antimicrobial activity against Bacteroides ovatus assessed as percent resistant isolates after 48 hrs by agar dilution method; type: functional; method in brief: as §2
[14] = test system: Schaalia odontolytica; assay: Antimicrobial activity against Actinomyces odontolyticus assessed as percent resistant isolates after 48 hrs by agar dilution method; type: functional; method in brief: as §2
[15] = test system: Parabacteroides distasonis; assay: Antimicrobial activity against Bacteroides distasonis assessed as percent resistant isolates after 48 hrs by agar dilution method; type: functional; method in brief: as §2
[16] = test system: Prevotella bivia; assay: Antimicrobial activity against Prevotella bivia assessed as percent susceptible isolates after 48 hrs by agar dilution method; type: functional; method in brief: as §1
[17] = test system: Prevotella intermedia; assay: Antimicrobial activity against Prevotella intermedia assessed as percent susceptible isolates after 48 hrs by agar dilution method; type: functional; method in brief: as §1
[18] = test system: Finegoldia magna; assay: Antimicrobial activity against Finegoldia magna assessed as percent resistant isolates after 48 hrs by agar dilution method; type: functional; method in brief: as §2
[19] = test system: Schaalia meyeri; assay: Antimicrobial activity against Actinomyces meyeri after 48 hrs by agar dilution method; type: functional; method in brief: as §3
[20] = test system: Parabacteroides distasonis; assay: Antimicrobial activity against Bacteroides distasonis assessed as percent susceptible isolates after 48 hrs by agar dilution method; type: functional
[21] = test system: Prevotella buccae; assay: Antimicrobial activity against Prevotella buccae after 48 hrs by agar dilution method; type: functional; conditions: Segatella buccae; method in brief: as §1
[22] = test system: Actinomyces israelii; assay: Antimicrobial activity against Actinomyces israelii after 48 hrs by agar dilution method; type: functional; method in brief: as §3
[23] = test system: Parvimonas micra; assay: Antimicrobial activity against Peptostreptococcus micros assessed as percent susceptible isolates after 48 hrs by agar dilution method; type: functional; method in brief: as §2
[24] = test system: Phocaeicola vulgatus; assay: Antimicrobial activity against Bacteroides vulgatus assessed as percent resistant isolates after 48 hrs by agar dilution method; type: functional; method in brief: as §2
[25] = test system: Eggerthella lenta; assay: Antimicrobial activity against Eubacterium lentum assessed as percent resistant isolates after 48 hrs by agar dilution method; type: functional; method in brief: as §2
[26] = test system: Bifidobacterium sp.; assay: Antimicrobial activity against Bifidobacterium sp. assessed as percent susceptible isolates after 48 hrs by agar dilution method; type: functional; method in brief: as §1
[27] = test system: Bacteroides caccae; assay: Antimicrobial activity against Bacteroides caccae after 48 hrs by agar dilution method; type: functional; method in brief: as §3
[28] = test system: Anaerococcus prevotii; assay: Antimicrobial activity against Anaerococcus prevotii assessed as percent susceptible isolates after 48 hrs by agar dilution method; type: functional
[29] = test system: Peptoniphilus asaccharolyticus; assay: Antimicrobial activity against Peptoniphilus asaccharolyticus after 48 hrs by agar dilution method; type: functional; method in brief: as §1
[30] = test system: Clostridium perfringens; assay: Antimicrobial activity against Clostridium perfringens assessed as percent susceptible isolates after 48 hrs by agar dilution method; type: functional
[31] = test system: Phocaeicola vulgatus; assay: Antimicrobial activity against Bacteroides vulgatus assessed as percent susceptible isolates after 48 hrs by agar dilution method; type: functional
[32] = test system: Eggerthella lenta; assay: Antimicrobial activity against Eubacterium lentum assessed as percent susceptible isolates after 48 hrs by agar dilution method; type: functional; method in brief: as §1
[33] = test system: Bacteroides thetaiotaomicron; assay: Antimicrobial activity against Bacteroides thetaiotaomicron after 48 hrs by agar dilution method; type: functional; method in brief: as §3
[34] = test system: Schaalia meyeri; assay: Antimicrobial activity against Actinomyces meyeri assessed as percent resistant isolates after 48 hrs by agar dilution method; type: functional; method in brief: as §2
[35] = test system: Clostridioides difficile; assay: Antimicrobial activity against Clostridium difficile assessed as percent susceptible isolates after 48 hrs by agar dilution method; type: functional
[36] = test system: Bacteroides thetaiotaomicron; assay: Antimicrobial activity against Bacteroides thetaiotaomicron assessed as percent resistant isolates after 48 hrs by agar dilution method; type: functional; method in brief: as §2
[37] = test system: Bacteroides fragilis; assay: Antimicrobial activity against Bacteroides fragilis assessed as percent resistant isolates after 48 hrs by agar dilution method; type: functional; method in brief: as §2
[38] = test system: Peptoniphilus asaccharolyticus; assay: Antimicrobial activity against Peptoniphilus asaccharolyticus assessed as percent resistant isolates after 48 hrs by agar dilution method; type: functional; method in brief: as §2
[39] = test system: Bacteroides thetaiotaomicron; assay: Antimicrobial activity against Bacteroides thetaiotaomicron assessed as percent susceptible isolates after 48 hrs by agar dilution method; type: functional
[40] = test system: Bacteroides caccae; assay: Antimicrobial activity against Bacteroides caccae assessed as percent susceptible isolates after 48 hrs by agar dilution method; type: functional
[41] = test system: Actinomyces naeslundii; assay: Antimicrobial activity against Actinomyces naeslundii assessed as percent susceptible isolates after 48 hrs by agar dilution method; type: functional
[42] = test system: Bifidobacterium sp.; assay: Antimicrobial activity against Bifidobacterium sp. assessed as percent resistant isolates after 48 hrs by agar dilution method; type: functional; method in brief: as §2
[43] = test system: Finegoldia magna; assay: Antimicrobial activity against Finegoldia magna after 48 hrs by agar dilution method; type: functional; method in brief: as §1
[44] = test system: Hoylesella oralis; assay: Antimicrobial activity against Prevotella oralis assessed as percent susceptible isolates after 48 hrs by agar dilution method; type: functional
Method in brief: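 CLSI agar dilution MIC testing of clinical isolates. 10^5 CFU spotted by replicator, plates incubated 48 h at 37°C in an anaerobic chamber. Susceptibility rates derived from the MICs.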

[45] = test system: Schaalia odontolytica; assay: Antimicrobial activity against Actinomyces odontolyticus after 48 hrs by agar dilution method; type: functional; method in brief: as §3
[46] = test system: Prevotella bivia; assay: Antimicrobial activity against Prevotella bivia assessed as percent resistant isolates after 48 hrs by agar dilution method; type: functional; method in brief: as §2
[47] = test system: Fusobacterium nucleatum; assay: Antimicrobial activity against Fusobacterium nucleatum after 48 hrs by agar dilution method; type: functional; method in brief: as §1
[48] = test system: Prevotella buccae; assay: Antimicrobial activity against Prevotella buccae assessed as percent resistant isolates after 48 hrs by agar dilution method; type: functional, Segatella buccae; method in brief: as §2

CCC[C@@H]1C[C@@H](C(=O)N[C@@H]([C@H]2O[C@H](SC)[C@H](O)[C@@H](O)[C@H]2O)[C@H](C)Cl)N(C)C1 [CLINDAMYCIN]
Activity [1]: 73% | MIC [2]: 0.06 µg/mL (≈ 0.141 µM) | MIC50 [3]: 0.125 µg/mL (≈ 0.294 µM) | MIC90 [3]: 64 µg/mL (≈ 151 µM) | MIC [4]: 0.06 µg/mL (≈ 0.141 µM) | MIC50 [4]: 0.06 µg/mL (≈ 0.141 µM) | MIC90 [4]: > 128 µg/mL | Activity [5]: 85% | Activity [6]: 15% | Activity [7]: 15% | MIC50 [8]: ≤ 0.06 µg/mL | MIC90 [8]: ≤ 0.06 µg/mL | MIC50 [9]: > 128 µg/mL | MIC90 [9]: > 128 µg/mL | Activity [10]: 85% | MIC [11]: 0.06 µg/mL (≈ 0.141 µM) | MIC [12]: 0.06 µg/mL (≈ 0.141 µM) | Activity [13]: 68% | Activity [14]: 15% | Activity [15]: 68% | Activity [16]: 50% | Activity [17]: 100% | Activity [18]: 13% | MIC [19]: 0.06 µg/mL (≈ 0.141 µM) | MIC50 [19]: 0.06 µg/mL (≈ 0.141 µM) | MIC90 [19]: > 128 µg/mL | Activity [20]: 16% | MIC50 [21]: ≤ 0.06 µg/mL | MIC90 [21]: 128 µg/mL (≈ 301 µM) | MIC [22]: 0.06 µg/mL (≈ 0.141 µM) | MIC50 [22]: 0.06 µg/mL (≈ 0.141 µM) | MIC90 [22]: > 128 µg/mL | Activity [23]: 23% | Activity [24]: 68% | Activity [25]: 15% | Activity [26]: 85% | MIC50 [27]: > 128 µg/mL | MIC90 [27]: > 128 µg/mL | Activity [28]: 60% | MIC50 [29]: 0.125 µg/mL (≈ 0.294 µM) | MIC90 [29]: 32 µg/mL (≈ 75.3 µM) | Activity [30]: 80% | Activity [31]: 16% | Activity [32]: 85% | MIC50 [33]: > 128 µg/mL | MIC90 [33]: > 128 µg/mL | Activity [34]: 15% | Activity [35]: 8% | Activity [36]: 68% | Activity [37]: 33% | Activity [38]: 33% | Activity [39]: 16% | Activity [40]: 16% | Activity [41]: 85% | Activity [42]: 15% | MIC50 [43]: 0.25 µg/mL (≈ 0.588 µM) | MIC90 [43]: 64 µg/mL (≈ 151 µM) | Activity [44]: 50% | MIC [45]: 0.06 µg/mL (≈ 0.141 µM) | MIC50 [45]: 0.06 µg/mL (≈ 0.141 µM) | MIC90 [45]: > 128 µg/mL

Cc1ncc([N+](=O)[O-])n1CCO [METRONIDAZOLE]
Activity [1]: 100% | MIC [2]: 0.13 µg/mL (≈ 0.76 µM) | MIC50 [3]: 0.5 µg/mL (≈ 2.92 µM) | MIC90 [3]: 1 µg/mL (≈ 5.84 µM) | MIC50 [4]: 16 µg/mL (≈ 93.5 µM) | MIC90 [4]: > 128 µg/mL | Activity [46]: 0% | Activity [5]: 46% | MIC [8]: 0.5 µg/mL (≈ 2.92 µM) | MIC50 [8]: 0.5 µg/mL (≈ 2.92 µM) | MIC90 [8]: 2 µg/mL (≈ 11.7 µM) | MIC [47]: 0.13 µg/mL (≈ 0.76 µM) | MIC50 [9]: 2 µg/mL (≈ 11.7 µM) | MIC90 [9]: 2 µg/mL (≈ 11.7 µM) | Activity [10]: 46% | MIC [11]: 0.13 µg/mL (≈ 0.76 µM) | MIC [12]: 0.13 µg/mL (≈ 0.76 µM) | Activity [13]: 0% | Activity [15]: 0% | Activity [16]: 100% | Activity [48]: 0% | Activity [17]: 100% | Activity [18]: 0% | MIC50 [19]: 16 µg/mL (≈ 93.5 µM) | MIC90 [19]: > 128 µg/mL | Activity [20]: 100% | MIC50 [21]: 4 µg/mL (≈ 23.4 µM) | MIC90 [21]: 8 µg/mL (≈ 46.7 µM) | MIC50 [22]: 16 µg/mL (≈ 93.5 µM) | MIC90 [22]: > 128 µg/mL | Activity [23]: 0% | Activity [24]: 0% | Activity [26]: 46% | MIC50 [27]: 2 µg/mL (≈ 11.7 µM) | MIC90 [27]: 2 µg/mL (≈ 11.7 µM) | Activity [28]: 100% | MIC50 [29]: 1 µg/mL (≈ 5.84 µM) | MIC90 [29]: 1 µg/mL (≈ 5.84 µM) | Activity [30]: 100% | Activity [31]: 100% | Activity [32]: 46% | MIC50 [33]: 2 µg/mL (≈ 11.7 µM) | MIC90 [33]: 2 µg/mL (≈ 11.7 µM) | Activity [35]: 100% | Activity [36]: 0% | Activity [37]: 0% | Activity [38]: 0% | Activity [39]: 100% | Activity [40]: 100% | Activity [41]: 46% | MIC [43]: 0.5 µg/mL (≈ 2.92 µM) | MIC50 [43]: 0.5 µg/mL (≈ 2.92 µM) | MIC90 [43]: 1 µg/mL (≈ 5.84 µM) | Activity [44]: 100% | MIC50 [45]: 16 µg/mL (≈ 93.5 µM) | MIC90 [45]: > 128 µg/mL
